{"data": "Measurements pooled from the literature", "organism": "Staphylococcus aureus", "observed": "microbial growth", "note": "Compare with care: the assays were run in different laboratories."}
{"SMILES": "Cc1ccc2nc(-c3cc(Br)ccc3O)[nH]c2c1", "test": "broth dilution", "system": "ATCC29213 MSSA", "MIC": "64 µg/mL"}
{"SMILES": "O=C1NC(=S)N/C1=C\\c1ccc(-c2ccc(N(c3ccccc3)c3ccccc3)cc2)c2ccccc12", "test": "broth dilution", "system": "ATCC43300", "MIC": "> 1000 µg/mL"}
{"SMILES": "CC(C)Oc1c(NC(=O)c2ccc(NC(=O)[C@H](CC(N)=O)NC(=O)c3ccc(NC(=O)c4ccc(C#N)cc4)cc3)cc2)ccc(C(=O)NC2CCNCC2)c1O", "system": "ATCC29213", "MIC": "> 64 µg/mL"}
{"SMILES": "C=CC1(C)CC(OC(=O)CSCCCCCN(C)C)C2(C)C(C)CCC3(CCC(=O)C32)C(C)C1O (centres unmarked)", "MIC": "0.5 µg/mL"}
{"SMILES": "Cc1ccc2nc(-c3ccc(Cl)cc3)n(Cc3ccccc3)c2c1", "test": "broth dilution", "system": "ATCC29213 MSSA", "MIC": "4 µg/mL"}
{"SMILES": "CC(C)Oc1c(NC(=O)c2ccc(NC(=O)[C@H](CC(N)=O)NC(=O)c3ccc(NC(=O)c4ccc(S(C)(=O)=O)cc4)cc3)cc2)ccc(C(=O)Nc2ccc(C(=O)O)cc2)c1O", "system": "ATCC29213", "MIC": "> 64 µg/mL"}
{"SMILES": "COc1cccc(-c2nc3ccccc3n2Cc2ccccc2)c1", "test": "broth dilution", "system": "ATCC29213 MSSA", "MIC": "256 µg/mL"}
{"SMILES": "CCn1cc(C(=O)O)c(=O)c2cc(F)c(N3CCNCC3)cc21", "test": "broth dilution", "system": "ATCC11632", "setting": "18 h", "MIC": "< 5 µg/mL"}
{"SMILES": "Cc1ccc2nc(-c3ccc(N(C)C)cc3)[nH]c2c1", "test": "broth dilution", "system": "ATCC29213 MSSA", "MIC": "64 µg/mL"}
{"SMILES": "C=CC(=O)Nc1cccc(Oc2nc(Nc3ccc(N4CCN(C)CC4)cc3OC)ncc2Cl)c1", "system": "NCTC8325", "MIC": "> 30 µM"}
{"SMILES": "C/C=C(\\C)c1cc(OC(=O)c2c(O)c(C)c(O)c(Cl)c2/C(C)=C/C)c(C)c(O)c1C(=O)O", "test": "broth dilution", "system": "6917", "MIC": "> 64 µg/mL"}
{"SMILES": "O=C(CCCCCC[P+](c1ccccc1)(c1ccccc1)c1ccccc1)Nc1ccc(O)c(O)c1.[Br-]", "test": "broth dilution", "system": "ATCC43300 MRSA", "setting": "18 h", "MIC": "> 32 µg/mL"}
{"SMILES": "COc1c(C)c(O)c(C)c(O)c1C(=O)/C=C/c1ccccc1", "test": "broth dilution", "system": "ATCC25923", "MIC": "2500 µg/mL"}
{"SMILES": "CC(C)Oc1c(NC(=O)c2ccc(NC(=O)[C@H](CC(N)=O)NC(=O)c3cccc(NC(=O)c4ccc(C#N)cc4)c3)cc2)ccc(C(=O)Nc2ccc(C(=O)O)cc2)c1O", "system": "ATCC29213", "MIC": "> 64 µg/mL"}
{"SMILES": "CC1(C)S[C@@H]2[C@H](NC(=O)[C@H](N)c3ccccc3)C(=O)N2[C@H]1C(=O)O", "test": "broth dilution", "system": "16162", "MIC": "16 µg/mL"}
{"SMILES": "Cc1ccccc1NCc1ccc(Oc2ccccn2)cc1", "MIC": "1.6 µg/mL"}
{"SMILES": "C[C@H]1c2cccc(O)c2C(=O)C2=C(O)[C@]3(O)C(=O)C(C(N)=O)=C(O)[C@@H](N(C)C)[C@@H]3[C@@H](O)[C@@H]21", "setting": "clinical isolate", "MIC": "6.25 µg/mL"}
{"SMILES": "Cc1cc(Nc2cc(CN3CCOCC3)c3nc(C)c(Cc4ccc(Cl)cc4F)n3n2)n[nH]1", "system": "NCTC8325", "MIC": "30 µM"}
{"SMILES": "C/C=C(\\C)c1cc(O)c(C)c(OC(=O)c2c(C)cc(O)c(Cl)c2O)c1", "test": "broth dilution", "system": "6917", "MIC": "32 µg/mL"}
{"SMILES": "Cc1ccc2nc(-c3cccc(O)c3)[nH]c2c1", "test": "broth dilution", "system": "ATCC29213 MSSA", "MIC": "32 µg/mL"}
{"SMILES": "O=C(O)CN1C(=O)/C(=C/c2c3ccccc3c(-c3ccc(N(c4ccccc4)c4ccccc4)cc3)c3ccccc23)NC1=S", "test": "broth dilution", "system": "ATCC25923", "MIC": "> 1000 µg/mL"}
{"SMILES": "C[n+]1c(/C=C/c2ccc(O)cc2)cc(/C=C2\\Sc3ccccc3N2CCCN2CCCC2)c2ccccc21.[I-]", "test": "broth dilution", "system": "ATCCBAA44", "MIC": "32 µg/mL"}
{"SMILES": "CCc1cccc(CC)c1NC(=O)N1Cc2[nH]nc(NC(=O)c3ccc(N4CCN(C)CC4)cc3)c2C1", "system": "NCTC8325", "MIC": "> 30 µM"}
{"SMILES": "COc1c(C)c(OS(=O)(=O)c2ccc3ccccc3c2)c(C)c(OS(=O)(=O)c2ccc3ccccc3c2)c1C(=O)/C=C/c1ccccc1", "test": "broth dilution", "system": "ATCC25923", "MIC": "5000 µg/mL"}
{"SMILES": "O=C(O)c1cccc2ccccc12", "MIC": "> 128 µg/mL"}
{"SMILES": "Oc1ccc(-c2nc(-c3ccc(F)cc3)c(-c3ccncc3)[nH]2)cc1", "system": "NCTC8325", "MIC": "> 30 µM"}
{"SMILES": "Cc1ccc2nc(-c3ccco3)[nH]c2c1", "test": "broth dilution", "system": "ATCC29213 MSSA", "MIC": "256 µg/mL"}
{"SMILES": "Cc1cc2c([nH]c3ccccc32)c2c1C(=O)C=CC2=O", "system": "ATCC29213", "MIC": "64 µg/mL"}
{"SMILES": "Cc1[nH]c(/C=C2\\C(=O)Nc3ccccc32)c(C)c1CCC(=O)O", "system": "NCTC8325", "MIC": "> 30 µM"}
{"SMILES": "O=[N+]([O-])c1ccc(O)c2ncccc12", "test": "broth dilution", "system": "ATCC29213", "MIC": "2 µg/mL"}
{"SMILES": "CC1(C)S[C@@H]2[C@H](NC(=O)COc3ccccc3)C(=O)N2[C@H]1C(=O)O", "test": "broth dilution", "system": "ATCC25923", "setting": "18 h", "MIC": "2 µg/mL"}
{"SMILES": "O=C1NC(=S)N/C1=C\\c1c2ccccc2c(-c2ccc(N(c3ccccc3)c3ccccc3)cc2)c2ccccc12", "test": "broth dilution", "system": "ATCC43300", "MIC": "> 1000 µg/mL"}
{"SMILES": "CCN(CCO)CCCOc1ccc2c(Nc3cc(CC(=O)Nc4cccc(F)c4)[nH]n3)ncnc2c1", "system": "NCTC8325", "MIC": "> 30 µM"}
{"SMILES": "CC1=NN(CNC(=O)c2ccccc2)C(=O)C1=NNn1c(-c2ccccc2)nc2ccccc2c1=O", "test": "broth dilution", "setting": "24 h", "MIC": "51.9 µM"}
{"SMILES": "CN[C@H](CC(C)C)C(=O)N[C@H]1C(=O)N[C@@H](CC(N)=O)C(=O)N[C@H]2C(=O)N[C@H]3C(=O)N[C@H](C(=O)N[C@H](C(=O)O)c4cc(O)cc(O)c4-c4cc3ccc4O)[C@H](O)c3ccc(c(Cl)c3)Oc3cc2cc(c3O[C@@H]2O[C@H](CO)[C@@H](O)[C@H](O)[C@H]2O[C@H]2C[C@](C)(N)[C@H](O)[C@H](C)O2)Oc2ccc(cc2Cl)[C@H]1O", "test": "broth dilution", "system": "ATCC43300", "MIC": "1.96 µg/mL"}
{"SMILES": "CCN(CC)CCNC(=O)c1c(C)[nH]c(/C=C2\\C(=O)Nc3ccc(F)cc32)c1C", "system": "NCTC8325", "MIC": "> 30 µM"}
{"SMILES": "CN(C)[C@@H]1C(O)=C(C(N)=O)C(=O)[C@@]2(O)C(O)=C3C(=O)c4c(O)cccc4[C@@](C)(O)[C@H]3C[C@@H]12", "system": "147", "setting": "clinical isolate", "MIC": "≤ 0.1 µM"}
{"SMILES": "Cn1c(SCc2ccc(Cl)cc2)nnc1-c1cncc(C#Cc2ccccc2)c1", "system": "MRSA", "setting": "drug-resistant strain", "MIC": "≥ 20 µg/mL"}
{"SMILES": "C#CCCCCC(=O)N1CCN(c2ccccc2)CC1", "system": "NCTC8325", "MIC": "> 100 µM"}
{"SMILES": "COc1c(C(=O)Nc2ccc(C(=O)O)cc2)ccc2nc(-c3cc(NC(=O)C(CC(N)=O)NC(=O)c4ccc(NC(=O)c5ccc(C#N)cc5)cc4)cn3C)[nH]c12 (centres unmarked)", "system": "ATCC29213", "MIC": "> 64 µg/mL"}
{"SMILES": "O=C(O)c1cc(Br)c(O)c(Br)c1", "MIC": "> 128 µg/mL"}
